Experimental data taken from ChEMBL document CHEMBL3352570, “ST7612AA1, a thioacetate-ω(γ-lactam carboxamide) derivative selected from a novel generation of oral HDAC inhibitors” (J Med Chem, 2014).
The source made the active and inactive calls. The calls are words filed in the database; no cut-off is given here.

Assays:
Histone deacetylase 3 [1] = molecular target: T1, Histone deacetylase 3 (Homo sapiens, UniProt O15379); experiment: Inhibition of HDAC3 (unknown origin) using fluorogenic tetrapeptide RHKK(Ac) substrate at <50 uM by fluorescence assay
T1 sequence (O15379 whole entry, the tested form may be a part): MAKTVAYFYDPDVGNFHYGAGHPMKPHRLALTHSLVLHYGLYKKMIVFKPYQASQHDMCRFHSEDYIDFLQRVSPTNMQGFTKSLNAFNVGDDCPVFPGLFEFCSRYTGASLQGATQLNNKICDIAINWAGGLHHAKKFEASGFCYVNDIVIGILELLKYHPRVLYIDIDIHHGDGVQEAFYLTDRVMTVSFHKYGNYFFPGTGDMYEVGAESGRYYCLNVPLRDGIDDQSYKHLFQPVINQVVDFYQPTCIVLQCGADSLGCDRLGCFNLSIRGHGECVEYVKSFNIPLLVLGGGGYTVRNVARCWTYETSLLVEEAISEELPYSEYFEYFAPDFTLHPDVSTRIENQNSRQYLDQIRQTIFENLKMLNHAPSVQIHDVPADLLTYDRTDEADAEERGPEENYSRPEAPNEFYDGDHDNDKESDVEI
Outline: (§1)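 Fluorogenic assay with the tetrapeptide RHKK(Ac) substrate (p53 residues 379–382) at 50 μM.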

Histone deacetylase 1 [2] = molecular target: T2, Histone deacetylase 1 (Homo sapiens, UniProt Q13547); experiment: Inhibition of HDAC1 (unknown origin) using fluorogenic tetrapeptide RHKK(Ac) substrate at <50 uM by fluorescence assay; outline: as §1
T2 sequence (Q13547 whole entry): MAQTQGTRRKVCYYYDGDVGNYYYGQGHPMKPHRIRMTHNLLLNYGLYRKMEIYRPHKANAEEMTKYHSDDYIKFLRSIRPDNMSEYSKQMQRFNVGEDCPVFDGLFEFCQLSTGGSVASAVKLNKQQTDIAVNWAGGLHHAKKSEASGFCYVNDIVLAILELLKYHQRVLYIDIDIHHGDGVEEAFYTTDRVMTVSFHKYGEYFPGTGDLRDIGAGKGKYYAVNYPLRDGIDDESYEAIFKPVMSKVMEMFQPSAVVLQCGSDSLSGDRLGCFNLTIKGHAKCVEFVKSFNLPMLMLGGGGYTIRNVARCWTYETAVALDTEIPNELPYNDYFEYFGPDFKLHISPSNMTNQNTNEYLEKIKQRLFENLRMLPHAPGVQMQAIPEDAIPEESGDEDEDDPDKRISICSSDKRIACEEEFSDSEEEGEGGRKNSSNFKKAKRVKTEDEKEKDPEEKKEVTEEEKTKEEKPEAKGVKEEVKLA

[3] = molecular target: T3, Protein deacetylase HDAC6 (Homo sapiens, UniProt Q9UBN7); experiment: Inhibition of HDAC6 (unknown origin) using fluorogenic tetrapeptide RHKK(Ac) substrate by fluorescence assay
T3 sequence (Q9UBN7 whole entry): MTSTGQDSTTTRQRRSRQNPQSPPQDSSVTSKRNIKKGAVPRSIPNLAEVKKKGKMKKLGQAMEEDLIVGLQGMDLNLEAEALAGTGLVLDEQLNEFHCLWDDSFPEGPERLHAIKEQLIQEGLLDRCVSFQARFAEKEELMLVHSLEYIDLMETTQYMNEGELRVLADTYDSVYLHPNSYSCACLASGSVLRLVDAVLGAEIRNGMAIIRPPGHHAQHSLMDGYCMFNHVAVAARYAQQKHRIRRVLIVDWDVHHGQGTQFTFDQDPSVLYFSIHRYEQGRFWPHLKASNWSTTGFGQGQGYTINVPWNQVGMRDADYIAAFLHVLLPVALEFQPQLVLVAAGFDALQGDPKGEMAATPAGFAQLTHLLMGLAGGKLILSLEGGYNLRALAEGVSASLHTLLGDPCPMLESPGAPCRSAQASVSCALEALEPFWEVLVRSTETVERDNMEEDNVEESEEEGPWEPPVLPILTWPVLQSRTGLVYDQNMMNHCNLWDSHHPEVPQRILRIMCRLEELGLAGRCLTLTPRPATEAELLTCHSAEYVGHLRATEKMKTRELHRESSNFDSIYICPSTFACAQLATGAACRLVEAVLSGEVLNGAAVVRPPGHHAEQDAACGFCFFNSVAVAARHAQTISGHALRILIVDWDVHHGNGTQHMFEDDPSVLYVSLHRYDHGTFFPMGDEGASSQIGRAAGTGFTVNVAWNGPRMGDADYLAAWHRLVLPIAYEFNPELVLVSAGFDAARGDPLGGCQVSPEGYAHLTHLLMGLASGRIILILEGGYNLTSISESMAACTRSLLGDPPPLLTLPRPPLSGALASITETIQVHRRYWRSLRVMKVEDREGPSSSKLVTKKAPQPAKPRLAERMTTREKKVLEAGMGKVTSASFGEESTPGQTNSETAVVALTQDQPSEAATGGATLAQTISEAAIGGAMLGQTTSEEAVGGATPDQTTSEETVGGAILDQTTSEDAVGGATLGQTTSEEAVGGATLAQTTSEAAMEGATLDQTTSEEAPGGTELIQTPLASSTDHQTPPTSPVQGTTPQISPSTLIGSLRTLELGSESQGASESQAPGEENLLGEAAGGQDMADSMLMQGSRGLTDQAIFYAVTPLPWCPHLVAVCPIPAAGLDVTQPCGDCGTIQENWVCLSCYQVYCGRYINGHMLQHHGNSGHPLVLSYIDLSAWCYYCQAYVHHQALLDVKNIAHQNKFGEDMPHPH

Histone deacetylase 8 = molecular target: T4, Histone deacetylase 8 (Homo sapiens, UniProt Q9BY41); experiment: Inhibition of HDAC8 (unknown origin) using fluorogenic tetrapeptide RHK(Ac)K(Ac) substrate by fluorescence assay
T4 sequence (Q9BY41 whole entry): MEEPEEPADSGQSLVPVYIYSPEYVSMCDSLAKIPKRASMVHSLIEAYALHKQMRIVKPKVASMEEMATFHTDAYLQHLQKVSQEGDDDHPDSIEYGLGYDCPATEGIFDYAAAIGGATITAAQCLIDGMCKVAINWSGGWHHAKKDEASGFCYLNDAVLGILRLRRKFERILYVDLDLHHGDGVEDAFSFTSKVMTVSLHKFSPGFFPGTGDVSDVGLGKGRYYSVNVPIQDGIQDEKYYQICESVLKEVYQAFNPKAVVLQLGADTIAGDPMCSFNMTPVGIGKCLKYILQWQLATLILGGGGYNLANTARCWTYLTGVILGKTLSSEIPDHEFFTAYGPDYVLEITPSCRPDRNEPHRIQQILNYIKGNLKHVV

Histone deacetylase 2 [4] = molecular target: T5, Histone deacetylase 2 (Homo sapiens, UniProt Q92769); experiment: Inhibition of HDAC2 (unknown origin) using fluorogenic tetrapeptide RHKK(Ac) substrate at <50 uM by fluorescence assay; outline: as §1
T5 sequence (Q92769 whole entry): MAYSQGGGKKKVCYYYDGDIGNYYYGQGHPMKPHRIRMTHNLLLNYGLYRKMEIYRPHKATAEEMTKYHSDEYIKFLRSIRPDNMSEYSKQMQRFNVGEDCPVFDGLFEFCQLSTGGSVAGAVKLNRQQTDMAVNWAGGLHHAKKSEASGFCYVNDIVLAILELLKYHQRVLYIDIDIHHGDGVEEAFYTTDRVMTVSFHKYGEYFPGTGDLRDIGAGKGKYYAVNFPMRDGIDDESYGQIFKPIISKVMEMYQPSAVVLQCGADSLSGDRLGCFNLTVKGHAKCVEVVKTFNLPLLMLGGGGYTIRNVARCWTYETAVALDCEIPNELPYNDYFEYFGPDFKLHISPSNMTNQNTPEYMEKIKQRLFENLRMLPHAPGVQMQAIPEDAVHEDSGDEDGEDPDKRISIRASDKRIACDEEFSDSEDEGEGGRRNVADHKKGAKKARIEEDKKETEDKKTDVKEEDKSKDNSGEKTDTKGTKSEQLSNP

Histone deacetylase 11 = molecular target: T6, Histone deacetylase 11 (Homo sapiens, UniProt Q96DB2); experiment: Inhibition of HDAC11 (unknown origin) using fluorogenic tetrapeptide RHKK(Ac) substrate by fluorescence assay
T6 sequence (Q96DB2 whole entry): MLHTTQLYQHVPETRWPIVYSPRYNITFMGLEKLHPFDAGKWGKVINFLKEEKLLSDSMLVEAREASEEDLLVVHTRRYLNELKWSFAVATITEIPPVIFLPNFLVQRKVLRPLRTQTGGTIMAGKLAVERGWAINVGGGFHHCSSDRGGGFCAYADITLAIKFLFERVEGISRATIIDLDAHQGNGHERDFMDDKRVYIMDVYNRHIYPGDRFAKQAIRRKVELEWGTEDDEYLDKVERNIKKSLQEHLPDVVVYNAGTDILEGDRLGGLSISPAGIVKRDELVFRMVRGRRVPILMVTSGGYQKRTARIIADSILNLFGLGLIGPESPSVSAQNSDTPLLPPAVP

[5] = molecular target: T7, Polyamine deacetylase HDAC10 (Homo sapiens, UniProt Q969S8); experiment: Inhibition of HDAC10 (unknown origin) using fluorogenic tetrapeptide RHKK(Ac) substrate by fluorescence assay
T7 sequence (Q969S8 whole entry): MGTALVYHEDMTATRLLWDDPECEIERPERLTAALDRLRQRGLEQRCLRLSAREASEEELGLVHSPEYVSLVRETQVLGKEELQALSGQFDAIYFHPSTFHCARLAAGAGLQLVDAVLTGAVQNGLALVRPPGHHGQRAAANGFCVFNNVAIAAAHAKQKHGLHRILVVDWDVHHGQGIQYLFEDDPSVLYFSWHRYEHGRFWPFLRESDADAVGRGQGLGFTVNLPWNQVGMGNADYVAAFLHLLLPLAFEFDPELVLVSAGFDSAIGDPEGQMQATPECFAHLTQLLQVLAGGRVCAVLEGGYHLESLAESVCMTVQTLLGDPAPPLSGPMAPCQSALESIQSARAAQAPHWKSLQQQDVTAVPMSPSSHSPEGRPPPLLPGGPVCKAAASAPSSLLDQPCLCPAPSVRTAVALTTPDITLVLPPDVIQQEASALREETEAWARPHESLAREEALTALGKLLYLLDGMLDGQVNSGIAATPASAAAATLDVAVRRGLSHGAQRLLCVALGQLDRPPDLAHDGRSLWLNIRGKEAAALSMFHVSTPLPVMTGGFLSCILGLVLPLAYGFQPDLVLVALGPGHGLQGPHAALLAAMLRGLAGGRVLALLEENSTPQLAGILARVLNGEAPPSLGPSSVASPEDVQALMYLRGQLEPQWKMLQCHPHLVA

[6] = Solubility of the compound in water; type: physicochemical
Histone deacetylase 2 [7] = molecular target: T5, Histone deacetylase 2; experiment: Inhibition of HDAC2 (unknown origin) using fluorogenic tetrapeptide RHKK(Ac) substrate by fluorescence assay
Histone deacetylase 1 [8] = molecular target: T2, Histone deacetylase 1; experiment: Inhibition of HDAC1 (unknown origin) using fluorogenic tetrapeptide RHKK(Ac) substrate by fluorescence assay
Histone deacetylase 3 [9] = molecular target: T1, Histone deacetylase 3; experiment: Inhibition of HDAC3 (unknown origin) using fluorogenic tetrapeptide RHKK(Ac) substrate by fluorescence assay
NCI-H460 = experiment: Cytotoxicity against human NCI-H460 cells after 24 hrs by SRB assay; type: functional, cell-based; conditions: NCI-H460, 24 h
Outline: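 NCI-H460 cells were grown in RPMI-1640 with L-glutamine, 10% heat-inactivated FCS and 50 μg/mL gentamicin. Cells were seeded at about 10% confluence and allowed to recover for 24 h. They were exposed to varying concentrations for 24 h, washed, then cultured a further 48 h. Surviving cells were measured by SRB. IC50 is the 50% reduction in cell number versus vehicle, from dose–response curve fitting; means of at least three experiments.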

Row | SMILES | inhibition (Histone deacetylase 3 [1]) | inhibition (Histone deacetylase 1 [2]) | IC50 [3] [nM] | IC50 (Histone deacetylase 8) [nM] | inhibition (Histone deacetylase 2 [4]) | IC50 (Histone deacetylase 11) [nM] | IC50 [5] [nM] | solubility [6] [µg/mL] | IC50 (Histone deacetylase 2 [7]) [nM] | IC50 (Histone deacetylase 1 [8]) [nM] | IC50 (Histone deacetylase 3 [9]) [nM] | IC50 (NCI-H460) [nM]
1 | CC(C)(C)OC(=O)N[C@@H](CCCCCS)C(=O)NC1CCCC1 | inactive | inactive | 1120 | 44000 | inactive | 30700 | 5210 | – | – | – | – | –
2 | O=C1NC[C@H](c2ccccc2)[C@@H]1C(=O)N[C@@H](CCCCCS)C(=O)Nc1ccccc1 | – | – | 4 | 310 | – | 13 | 14 | – | 168 | 32 | 9 | –
3 | CC(=O)SCCCCC[C@H](NC(=O)[C@H]1CCC(=O)N1)C(=O)Nc1cccc(C(F)(F)F)c1 | – | – | – | – | – | – | – | – | – | – | – | 30
4 | Cc1cccc(CCNC(=O)CCCCCCS)c1 | – | – | 2710 | 246 | – | 1870 | 3930 | – | 10700 | 3210 | 2600 | –
5 | Cc1cccc(CCNC(=O)[C@H](CCCCCS)NC(=O)[C@@H]2CCCC(=O)N2)c1 | – | – | 15 | 17 | – | 82 | 81 | – | 601 | 92 | 122 | –
6 | O=C1CCC[C@@H](C(=O)N[C@@H](CCCCCS)C(=O)NCc2cccc(OCc3ccccc3)c2)N1 | – | – | 83 | 9 | – | 293 | 658 | – | 2540 | 504 | 495 | –
7 | O=C1CCC[C@@H](C(=O)N[C@@H](CCCCCSSCCCCC[C@H](NC(=O)[C@@H]2CCCC(=O)N2)C(=O)Nc2ccccc2)C(=O)Nc2ccccc2)N1 | – | – | – | – | – | – | – | – | – | – | – | 5400

Further lines, with some results ahead:

Row | inhibition (Histone deacetylase 3 [1]) | inhibition (Histone deacetylase 1 [2]) | IC50 [3] [nM] | IC50 (Histone deacetylase 8) [nM] | inhibition (Histone deacetylase 2 [4]) | IC50 (Histone deacetylase 11) [nM] | IC50 [5] [nM] | solubility [6] [µg/mL] | IC50 (Histone deacetylase 2 [7]) [nM] | IC50 (Histone deacetylase 1 [8]) [nM] | IC50 (Histone deacetylase 3 [9]) [nM] | SMILES | IC50 (NCI-H460) [nM]
8 | – | – | – | – | – | – | – | > 1000 | – | – | – | CC(=O)SCCCCCCC(=O)Nc1ccccc1 | –
9 | – | – | 1 | 59 | – | 30 | 15 | – | 33 | 24 | 13 | O=C1CC[C@@H](C(=O)N[C@@H](CCCCCS)C(=O)Nc2ccccc2)N1 | –
10 | – | – | – | – | – | – | – | > 1000 | – | – | – | CC(C)C(=O)SCCCCCCC(=O)Nc1ccccc1 | –
